Experiments:
[1] = molecular target: T1, Corticotropin-releasing factor receptor 1 (Homo sapiens, UniProt P34998); test: Binding affinity for corticotropin-releasing factor-1 expressed in […] cells; type: cell-based
T1 sequence (P34998 whole entry): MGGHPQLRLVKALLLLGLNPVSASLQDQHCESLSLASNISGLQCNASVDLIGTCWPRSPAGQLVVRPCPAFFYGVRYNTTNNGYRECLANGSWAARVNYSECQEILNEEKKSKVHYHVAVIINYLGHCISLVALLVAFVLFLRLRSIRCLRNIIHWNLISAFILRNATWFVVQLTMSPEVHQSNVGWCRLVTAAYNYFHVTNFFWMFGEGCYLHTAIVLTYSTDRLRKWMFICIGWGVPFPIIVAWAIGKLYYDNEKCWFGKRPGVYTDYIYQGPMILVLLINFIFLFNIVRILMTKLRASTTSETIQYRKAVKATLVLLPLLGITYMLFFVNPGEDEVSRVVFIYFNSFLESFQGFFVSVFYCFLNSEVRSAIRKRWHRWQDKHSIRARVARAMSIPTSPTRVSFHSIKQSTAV
Procedure, shortened: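 Cloned human CRF1 receptor expressed in […] cells. Radiolabeled sauvagine used as ligand. Ki derived from dose–response curves over 1 nM to 10 μM. Values are the mean of three or more independent determinations.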

[2] = molecular target: T1, Corticotropin-releasing factor receptor 1; test: Inhibition of CRF stimulated cAMP production in CHO cells expressing CRF1 receptor; type: functional, cell-based
[3] = Concentration maximum in brain of rat was determined after 1 hr upon oral administration; type: ADME, organism-based; design: route oral
Procedure, shortened: (§1)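 Male Sprague-Dawley rats given 10 mg/kg intravenously or orally. Plasma clearance, volume of distribution and terminal half-life taken from the iv arm. Plasma and brain Cmax taken after oral dosing. Oral bioavailability estimated. Brain exposure relative to plasma based on AUC (0–6 h).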

[4] = Concentration maximum in plasma of rat was determined after 1 h upon oral administration; type: ADME, organism-based; design: route oral; procedure, shortened: as §1
[5] = Plasma clearance in rat was determined upon i.v. administration; type: ADME, organism-based; details: iv; procedure, shortened: as §1
[6] = Oral bioavailability in Rat upon oral administration; type: ADME, organism-based; details: in vivo; procedure, shortened: as §1
[7] = Terminal half life in rat was determined upon intravenous administration; details: in vivo
[8] = Volume distribution in rat was determined upon intravenous administration; details: in vivo
[9] = Terminal half life in rat was determined upon oral administration; type: ADME, organism-based; details: in vivo

Structure (SMILES) | Ki [1] | also measured
CCCC(CCC)N1CCn2nc(-c3ccc(Cl)cc3Cl)c3nc(C)cc1c32 | 4.5 nM | –
CCCC(CCC)N1CCn2c(=O)n(-c3ccc(C(F)(F)F)cc3)c3nc(C)cc1c32 | 17 nM | –
CCCC(CCC)N1CCn2c(=O)n(-c3ccc(Cl)cc3Cl)c3nc(C)cc1c32 | 5.1 nM | –
CCCC(CCC)N1CCn2c(=O)n(-c3ccc(C(=O)OC)cc3)c3nc(C)cc1c32 | 920 nM | –
CCCC(CCC)N1CCn2c(=O)n(-c3ccc(OC)cc3)c3nc(C)cc1c32 | 2 nM | IC50 [2]: 71 nM; Cmax [3]: 1180 ng/g; Cmax [4]: 356 ng/mL; clearance [5]: 53.4 mL/min/kg; bioavailability [6]: 30%; half-life [7]: 1.6 h; Vd [8]: 7.2 L/kg
CCC(CC)N1CCn2c(=O)n(-c3ccc(OC)cc3C)c3nc(C)cc1c32 | 20 nM | –
CCCC(CCC)N1CCn2c(=O)n(-c3ccc(C(C)C)cc3Br)c3nc(C)cc1c32 | 1.1 nM | –
CCCC(CCC)N1CCn2c(=O)n(-c3ccc(S(C)(=O)=O)cc3)c3nc(C)cc1c32 | 460 nM | –
CCCC(CCC)N1CCn2c(=O)n(-c3ccccc3OC)c3nc(C)cc1c32 | 44 nM | –
CCCC(CCC)N1CCn2c(=O)n(-c3cccc(OC)c3)c3nc(C)cc1c32 | 130 nM | –
CCC(CC)N1CCn2c(=O)n(-c3ccc(C(F)(F)F)cc3)c3nc(C)cc1c32 | 170 nM | –
CCC(CC)N1CCn2c(=O)n(-c3ccc(OC)cc3)c3nc(C)cc1c32 | 8 nM | –
CCCC(CCC)N1CCn2c(=O)n(-c3ccc(OC)nc3)c3nc(C)cc1c32 | 60 nM | –
CCCC(CCC)N1CCn2c(=O)n(-c3ccc(OCC)cc3)c3nc(C)cc1c32 | 140 nM | –
CCCC(CCC)N1CCn2c(=O)n(-c3ccc(Cl)cc3)c3nc(C)cc1c32 | 12 nM | –
CCCCN1CCn2c(=O)n(-c3ccc(OC)cc3)c3nc(C)cc1c32 | 8800 nM | –
COc1ccc(-n2c(=O)n3c4c(cc(C)nc42)N(C(C)C)CC3)cc1 | > 10000 nM | –
CCCC(CCC)N1CCn2c(=O)n(-c3ccc(Cl)cn3)c3nc(C)cc1c32 | 23 nM | –
CCC(CC)N1CCn2c(=O)n(-c3ccc(Cl)cc3)c3nc(C)cc1c32 | 58 nM | –
COCC(COC)Nc1nc(C)nc2c(-c3ccc(Cl)cc3Cl)c(C)nn12 | – | half-life [9]: 16 h; Vd [8]: 22 L/kg
CCCCN(CC)c1nc(C)nc2c1c(C)cn2-c1c(C)cc(C)cc1C [CP-154526] | – | T1/2 [9]: 51 h; Vd [8]: 105 L/kg

Reference: ChEMBL document CHEMBL1141137, “Design and synthesis of tricyclic imidazo[4,5-b]pyridin-2-ones as corticotropin-releasing factor-1 antagonists” (J Med Chem, 2005)
